Source: ChEMBL document CHEMBL1127318, “Hypoxia-selective antitumor agents. 8. Bis(nitroimidazolyl)alkanecarboxamides: a new class of hypoxia-selective cytotoxins and hypoxic cell radiosensitisers” (J Med Chem, 1994)

Columns and labels:
[1] = (§1) In vitro therapeutic index (aerobic IC50 / hypoxic C1.6); assay type: cell-based, Cricetulus griseus; conditions: chinese hamster, CHO-AA8 cells; read-out: TI
Summary of the method: (§2)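 Hypoxic C1.6: stirred AA8 gassed with 5% CO₂/N₂ 60 min, drug 30 min, ⁶⁰Co irradiation at 37 °C (~2 Gy/min). D10 from linear-quadratic fit; concentration giving SER 1.6 interpolated. Index = IC50/C1.6.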

CHO-AA8 [2] = assay: Average intracellular compound concentration when the hypoxic SER=1.6.; assay type: functional, Cricetulus griseus
Summary of the method: (§3)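 Hypoxic stirred AA8 suspensions (10⁷ cells) incubated 30 min at the C1.6 concentration. Cells and supernatant separated by centrifugation and extracted into MeCN. Drug measured by C18 HPLC with formate pH 4.5/MeCN gradient, absorbance 320 nm. Values corrected for recovery using spiked medium or lysed pellets. Mean intracellular concentration calculated assuming 11.6 µL cell water and 1.1 µL pellet extracellular water per 10⁷ cells.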

CHO-AA8 [3] = assay: Compound concentration at which sensitizer enhancement ratio =1.6 under hypoxia.; assay type: functional, Cricetulus griseus
Summary of the method: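 Stirred AA8 suspensions gassed 60 min with 5% CO2 in N2. Drug added 30 min before ⁶⁰Co irradiation at 37 °C (ca. 2 Gy/min, typically 6 Gy steps). Clonogenic survival taken against unirradiated cells from the same culture. Linear-quadratic fit gives D10; SER = D10 without/with drug, determined over a range of concentrations to estimate C1.6. Only concentrations with minimal drug toxicity during irradiation were used.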

EMT6 = assay: Aerobic cytotoxicity against murine mammary carcinoma EMT6 cells in a growth inhibition microassay; assay type: functional, Mus musculus
Summary of the method: (§4)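 Cells kept as log-phase monolayers in antibiotic-free Alpha MEM with 10% heat-inactivated FCS. Per well: 200 AA8, 300 UV4, 50 EMT6 or 1000 FME cells. Drug added 24 h after seeding and removed after 18 h. Cell mass (protein, methylene blue absorbance) read 72–78 h after washout. IC50 = concentration giving 50% of the mean of eight controls on the same plate.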

[4] = Partition coefficient (logP); assay type: physicochemical; conditions: octanol/water
Summary of the method: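 log P octanol computed with CLOGP rather than measured.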

CHO-AA8 [5] = assay: Concentration required to reduce AA8 cell numbers to 50% of controls in a growth inhibition microassay; assay type: functional, cell-based; conditions: Cricetulus griseus; summary of the method: as §4
UV4 = assay: Aerobic cytotoxicity against UV4 cells in a growth inhibition microassay; assay type: functional, Cricetulus griseus; summary of the method: as §4
CHO-AA8 [6] = assay: (§5) Compound concentration required to reduce cell survival to 10% of control values under hypoxic condition; assay type: cell-based, Cricetulus griseus; conditions: chinese hamster
Summary of the method: (§6)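 Chinese hamster AA8 cells at plateau phase, 10⁶/mL, in magnetically stirred 10-mL suspensions. Gassed continuously with 5% CO₂ in N₂ (hypoxic) or in air (aerobic); cells and drug preequilibrated under the gas for 60 min. Clonogenic plating efficiency read every 0.5–1 h for up to 8 h at several drug concentrations. Concentration × time for 10% survival (CT10) estimated at each concentration.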

[7] = Ratio of mean intracellular to extracellular compound concentration determined under hypoxic condition.; assay type: functional, cell-based
Summary of the method: (§7)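 AA8 suspension (10⁷ cells) made hypoxic with 5% CO₂ in N₂, exposed 30 min at 37 °C to drug at the C1.6. Supernatant and lysed pellet extracted in MeCN. Assayed by C18 HPLC (formate pH 4.5/MeCN gradient, 320 nm), corrected for spiked recoveries. Intracellular level from 11.6 µL cell water/10⁷ cells, with [¹⁴C]sucrose and ³H₂O spaces. Result expressed as Ci/Ce.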

[8] = The ratio of aerobic CT10 to hypoxic CT10.; assay type: functional
Summary of the method: (§8)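 Clonogenic assay on stirred plateau-phase AA8 suspensions (10⁶/mL), gassed with 5% CO₂ in air or in N₂ after 60 min preequilibration. Survival sampled every 0.5–1 h up to 8 h at several drug concentrations. CT10 taken at each concentration. Interpolated aerobic CT10 divided by hypoxic CT10 at the same time; ranges cover 1–8 h exposure.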

FME = assay: Aerobic cytotoxicity against human melanoma FME cells in a growth inhibition microassay; assay type: functional; summary of the method: as §4
[9] = as §1; assay type: functional; summary of the method: as §2
CHO-AA8 [10] = assay: Average intracellular compound concentration where the sensitizer enhancement ratio (SER)=1.6 under hypoxia; assay type: functional, Cricetulus griseus; summary of the method: as §3
CHO-AA8 [11] = assay: Compound concentration required to reduce cell survival to 10% of control values under hypoxic condition.; assay type: cell-based, Cricetulus griseus; conditions: chinese hamster; summary of the method: as §6
[12] = Ratio of mean intracellular to extracellular compound concentration determined under hypoxic conditions 30 mins after exposure to compound at C1.6 concentration; assay type: functional, cell-based; summary of the method: as §7
CHO-AA8 [13] = assay: Average intracellular compound concentration where the hypoxia sensitizer enhancement ratio (SER)=1.6; assay type: functional, Cricetulus griseus; summary of the method: as §3
CHO-AA8 [14] = assay: Average intracellular compound concentration when the hypoxic SER=1.6; assay type: functional, Cricetulus griseus; summary of the method: as §3
CHO-AA8 [15] = assay: as §1; assay type: functional, Cricetulus griseus
Summary of the method: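 C1.6 is the concentration giving SER 1.6 in hypoxic stirred AA8 suspensions exposed to drug for 30 min before ⁶⁰Co irradiation at 37 °C.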

CHO-AA8 [16] = assay: as §5; assay type: functional, Cricetulus griseus
Summary of the method: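 Plateau-phase AA8 cells (10⁶/mL) in magnetically stirred 10-mL cultures, gassed continuously with N2 plus 5% CO2. Cells and drug pre-equilibrated 60 min. Clonogenic plating every 0.5–1 h for up to 8 h at several concentrations. CT10 (concentration × time for 10% survival) estimated at each concentration.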

[17] = The ratio of aerobic CT10 to hypoxic CT10; assay type: functional; summary of the method: as §8

Compound | selectivity ratio [1] | C1.6 (CHO-AA8 [2]) | C1.6 (CHO-AA8 [3]) | Hypersensitivity factor (EMT6) | logP [4] | IC50 (CHO-AA8 [5]) | Hypersensitivity factor (UV4) | CT10 (CHO-AA8 [6]) | Uptake ratio [7] | Ratio [8] | Hypersensitivity factor (FME) | TI [9] | C1.6 (CHO-AA8 [10]) | CT10 (CHO-AA8 [11]) | Uptake ratio [12] | C1.6 (CHO-AA8 [13]) | C1.6 (CHO-AA8 [14]) | TI (CHO-AA8 [15]) | CT10 (CHO-AA8 [16]) | Ratio [17]
Cc1ncc([N+](=O)[O-])n1CCNC(=O)Cn1ccnc1[N+](=O)[O-] | 4.3 | 0.54 mM | 1.08 mM | 2.2 | -1.03 | 4.7 mM | 1 | 11 mM-hr | 0.5 | 2.4 | 2.1 |  |  |  |  |  |  |  |  | 
Cc1ncc([N+](=O)[O-])n1CCNC(=O)CCCCn1ccnc1[N+](=O)[O-] | 4 | 0.48 mM | 0.93 mM | 1.7 | -0.79 | 3.8 mM | 1.2 | 6 mM-hr | 0.52 | > 7 | 3.5 |  |  |  |  |  |  |  |  | 
Cc1ncc([N+](=O)[O-])n1CCNC(=O)CCCn1ccnc1[N+](=O)[O-] | 11 | 0.21 mM | 0.63 mM | 1.3 | -1.28 | 7.2 mM | 1.4 | 0.37 mM-hr | 0.33 | 8 | 4.6 |  |  |  |  |  |  |  |  | 
COCC(O)Cn1ccnc1[N+](=O)[O-] (centres undefined) [MISONIDAZOLE] |  |  |  | 3.6 |  |  | 1.4 |  |  | 25 | 1.9 | 28 | 0.43 mM | 8.3 mM-hr | 0.9 | 0.4 mM |  |  |  | 
O=C(CCCn1ccnc1[N+](=O)[O-])NCCn1ccnc1[N+](=O)[O-] | 1.7 |  | 1.54 mM |  | -1.55 |  |  | 3.4 mM-hr | 0.5 | > 6 |  |  |  |  |  |  | 0.77 mM |  |  | 
O=[N+]([O-])c1nccn1CC(O)CNCCBr (centres undefined) |  |  | 0.13 mM | 1.6 |  | 0.15 mM | 5.9 | 0.18 mM-hr |  | 20 | 1 |  |  |  |  |  |  | 1.1 |  | 
O=C(CCCn1ccnc1[N+](=O)[O-])NCCn1ccnc1 |  |  |  | 4.2 | 1.32 | 24 mM | 1.3 |  |  | 8 | 3 | 6 | 4 mM | 26 mM-hr | 0.33 | 1.32 mM |  |  |  | 
Cc1ncc([N+](=O)[O-])n1CCNC(=O)CCn1ccnc1[N+](=O)[O-] | 7.9 | 0.42 mM | 0.7 mM | 2.5 | -0.99 | 5.5 mM | 0.9 | 12 mM-hr | 0.6 | > 7 | 2.9 |  |  |  |  |  |  |  |  | 
Cc1ncc([N+](=O)[O-])n1CCNC(=O)CCCCCn1ccnc1[N+](=O)[O-] | 1.2 | 0.36 mM | 0.65 mM |  | -0.22 |  |  |  | 0.55 | > 17 |  |  |  |  |  |  |  |  | 1.5 mM-hr | 
O=C(CCn1ccnc1[N+](=O)[O-])NCCCn1ccnc1[N+](=O)[O-] |  |  |  | 3.5 | -1.55 | 6.1 mM | 1.2 | 2.5 mM-hr |  | 6.5 | 3.9 |  |  |  |  |  |  |  |  | 
Cc1ncc([N+](=O)[O-])n1CCNC(=O)Cn1c([N+](=O)[O-])cnc1C | 2.8 | 4.1 mM | 2.7 mM | 4.4 | -0.76 | 7.7 mM | 1 |  | 1.5 | 2 | 2.3 |  |  | 50 mM-hr |  |  |  |  |  | 
Cc1ncc([N+](=O)[O-])n1CCO [METRONIDAZOLE] | 1.7 |  |  | 1 |  | 23 mM | 1 | 100 mM-hr |  |  | 1 |  | 13.3 mM |  | 1.3 | 17.3 mM |  |  |  | 5
O=C(CCCn1ccnc1[N+](=O)[O-])NCCn1cncc1[N+](=O)[O-] | > 4.7 | 0.27 mM | 0.9 mM | >1.7 | -1.55 | > 4.2 mM |  | 0.8 mM-hr | 0.3 | > 30 | >2.1 |  |  |  |  |  |  |  |  | 
O=C(CCCn1ccnc1[N+](=O)[O-])NCCn1cnc([N+](=O)[O-])c1 | < 1.6 | >0.36 mM | >1.1 mM |  | -1.55 |  |  | > 15 mM-hr |  |  |  |  |  |  |  |  |  |  |  | 
